Measurements as given in ChEMBL document CHEMBL1208755, “5-Nitro-2-furoic acid hydrazones: design, synthesis and in vitro antimycobacterial evaluation against log and starved phase cultures” (Bioorg Med Chem Lett, 2010).
≈ marks a conversion by molar mass, not a printed value.

Legend:
[1] = system: Mycobacterium tuberculosis; test: Antimicrobial activity aagainst Mycobacterium tuberculosis ATCC 14468 in log phase by agar dilution method; type: functional
Procedure, shortened: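 M. tuberculosis log-phase cultures were tested by agar dilution following NCCLS-type guidance, in duplicate. MIC was taken as the lowest concentration giving complete inhibition of bacterial growth.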

[2] = Antimicrobial activity aagainst Mycobacterium sp. Mc2 in log phase assessed as inhibition of growth; type: functional
Procedure, shortened: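 Agar dilution along the lines of NCCLS guidance, run in duplicate on log-phase cultures. MIC is the lowest compound concentration that gives complete inhibition of bacterial growth.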

[3] = Antimicrobial activity aagainst Mycobacterium sp. Mc2 in presence of acetate; type: functional
[4] = target: T1, Isocitrate lyase (Mycobacterium tuberculosis) (UniProt P9WKK7); test: Percent inhibition of Mycobacterium tuberculosis isocitrate lyase (ICL) at 100 uM
T1 sequence (whole entry): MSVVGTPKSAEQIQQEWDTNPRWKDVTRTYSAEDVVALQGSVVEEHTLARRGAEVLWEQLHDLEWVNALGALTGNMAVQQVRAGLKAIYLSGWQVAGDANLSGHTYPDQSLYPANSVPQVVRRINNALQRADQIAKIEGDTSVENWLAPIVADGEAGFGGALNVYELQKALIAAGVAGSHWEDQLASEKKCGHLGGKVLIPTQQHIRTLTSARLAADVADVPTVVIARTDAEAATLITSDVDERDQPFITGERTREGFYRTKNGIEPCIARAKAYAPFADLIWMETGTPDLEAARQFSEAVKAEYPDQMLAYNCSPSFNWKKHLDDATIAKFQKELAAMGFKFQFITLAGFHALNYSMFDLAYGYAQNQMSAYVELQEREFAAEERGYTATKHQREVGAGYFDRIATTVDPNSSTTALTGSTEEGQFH
Procedure, shortened: (§1)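 Isocitrate lyase activity was measured at 37 °C with phenylhydrazine present, reading glyoxylate-phenylhydrazone formation at 324 nm. Percent inhibition was determined at a single concentration.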

[5] = Cytotoxicity against african green monkey Vero cells after 72 hrs by MTT assay; type: cell-based; conditions: chlorocebus sabaeus
[6] = system: Mycobacterium tuberculosis; test: Antimicrobial activity aagainst Mycobacterium tuberculosis ATCC 14468 in starved phase by agar dilution method; type: functional
Procedure, shortened: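 Six-week nutrient-starved M. tuberculosis cells were tested by agar dilution in duplicate, following a literature procedure. MIC was taken as the lowest concentration giving complete inhibition of growth.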

[7] = target: T1, Isocitrate lyase (Mycobacterium tuberculosis); test: Percent inhibition of Mycobacterium tuberculosis isocitrate lyase (ICL) at 10 uM; procedure, shortened: as §1

Structure (SMILES) | MIC [1] | MIC [2] | MIC [3] | inhibition [4] | CC50 at 72 h [5] | MIC [6] | inhibition [7]
O=C(N/N=C/c1ccc(Cl)cc1)c1ccc([N+](=O)[O-])o1 | 21.3 µM (≈ 6.25 µg/mL) | 42.6 µM (≈ 12.5 µg/mL) | 10.7 µM | – | – | – | –
O=C(O)CC[N+](=O)[O-] | – | – | – | 63.2% | – | – | –
C/C(=N\NC(=O)c1ccc([N+](=O)[O-])o1)c1ccc(F)cc1 | 5.35 µM (≈ 1.56 µg/mL) | 21.5 µM (≈ 6.25 µg/mL) | 42.9 µM | – | 215 µM | 21.5 µM (≈ 6.25 µg/mL) | 28.1%
O=C(N/N=C/c1ccc([N+](=O)[O-])cc1)c1ccc([N+](=O)[O-])o1 | 20.6 µM (≈ 6.25 µg/mL) | 82.2 µM (≈ 25 µg/mL) | 20.6 µM | – | – | – | –
O=C(N/N=C/c1ccc(F)cc1)c1ccc([N+](=O)[O-])o1 | 22.5 µM (≈ 6.25 µg/mL) | 90.2 µM (≈ 25 µg/mL) | 45.1 µM | – | – | – | –
O=C(N/N=C/c1ccc([N+](=O)[O-])o1)c1ccc([N+](=O)[O-])o1 | 2.65 µM (≈ 0.78 µg/mL) | 0.68 µM (≈ 0.2 µg/mL) | 5.3 µM | – | 213 µM | 10.6 µM (≈ 3.13 µg/mL) | 86.8%
C/C(=N\NC(=O)c1ccc([N+](=O)[O-])o1)c1ccc(Br)cc1 | 8.88 µM (≈ 3.13 µg/mL) | 17.8 µM (≈ 6.25 µg/mL) | 4.43 µM | – | > 178 µM | 17.8 µM (≈ 6.25 µg/mL) | 73.1%
CO[C@H]1/C=C/O[C@@]2(C)Oc3c(C)c(O)c4c(O)c(c(/C=N/N5CCN(C)CC5)c(O)c4c3C2=O)NC(=O)/C(C)=C\C=C\[C@H](C)[C@H](O)[C@@H](C)[C@@H](O)[C@@H](C)[C@H](OC(C)=O)[C@@H]1C [RIFAMPIN] | 0.48 µM (≈ 0.395 µg/mL) | 1.89 µM (≈ 1.56 µg/mL) | > 15.2 µM | – | > 75.9 µM | > 15.2 µM | –
O=C(N/N=C/c1c(Cl)cccc1Cl)c1ccc([N+](=O)[O-])o1 | 19 µM (≈ 6.25 µg/mL) | 76.2 µM (≈ 25 µg/mL) | 38.1 µM | – | – | – | –
C/C(=N\NC(=O)c1ccc([N+](=O)[O-])o1)c1ccc([N+](=O)[O-])cc1 | 9.84 µM (≈ 3.13 µg/mL) | 19.6 µM (≈ 6.25 µg/mL) | 19.6 µM | – | > 197 µM | 19.6 µM (≈ 6.25 µg/mL) | 48.9%
O=C(N/N=C/c1ccc(O)cc1)c1ccc([N+](=O)[O-])o1 | > 45.4 µM | > 45.4 µM | 45.4 µM | – | – | – | –
O=C(N/N=C/c1ccccc1C(F)(F)F)c1ccc([N+](=O)[O-])o1 | 4.76 µM (≈ 1.56 µg/mL) | 4.76 µM (≈ 1.56 µg/mL) | 9.56 µM | – | > 191 µM | 19.1 µM (≈ 6.25 µg/mL) | 30.1%
C/C(=N\NC(=O)c1ccc([N+](=O)[O-])o1)c1ccccc1O | > 43.2 µM | > 43.2 µM | > 43.2 µM | – | – | – | –
O=C(N/N=C/c1ccco1)c1ccc([N+](=O)[O-])o1 | 25.1 µM (≈ 6.25 µg/mL) | 50.2 µM (≈ 12.5 µg/mL) | 25.1 µM | – | – | – | –
COc1ccc(/C=N/NC(=O)c2ccc([N+](=O)[O-])o2)cc1 | 21.6 µM (≈ 6.25 µg/mL) | 43.2 µM (≈ 12.5 µg/mL) | 21.6 µM | – | – | – | –
O=C(N/N=C/c1ccccc1)c1ccc([N+](=O)[O-])o1 | 48.2 µM (≈ 12.5 µg/mL) | 192 µM (≈ 49.8 µg/mL) | 48.2 µM | – | – | – | –
O=C(N/N=C/c1ccccc1[N+](=O)[O-])c1ccc([N+](=O)[O-])o1 | 10.3 µM (≈ 3.13 µg/mL) | 10.3 µM (≈ 3.13 µg/mL) | 10.3 µM | – | 206 µM | 41.1 µM (≈ 12.5 µg/mL) | 46.8%
C/C(=N\NC(=O)c1ccc([N+](=O)[O-])o1)c1ccccc1 | 11.4 µM (≈ 3.13 µg/mL) | 45.7 µM (≈ 12.5 µg/mL) | 45.7 µM | – | > 229 µM | 45.7 µM (≈ 12.5 µg/mL) | 34.9%
Cc1ccc(/C=N/NC(=O)c2ccc([N+](=O)[O-])o2)cc1 | 11.4 µM (≈ 3.13 µg/mL) | 45.7 µM (≈ 12.5 µg/mL) | 22.9 µM | – | > 229 µM | 91.5 µM (≈ 25 µg/mL) | 19.8%
C/C(=N\NC(=O)c1ccc([N+](=O)[O-])o1)c1ccc(C)cc1 | 10.9 µM (≈ 3.13 µg/mL) | 43.5 µM (≈ 12.5 µg/mL) | 43.5 µM | – | > 218 µM | 43.5 µM (≈ 12.5 µg/mL) | 32.5%
O=C(N/N=C/c1cccc(Br)c1)c1ccc([N+](=O)[O-])o1 | 18.5 µM (≈ 6.25 µg/mL) | 37 µM (≈ 12.5 µg/mL) | 37 µM | – | – | – | –
O=C(N/N=C/c1ccc(Br)cc1)c1ccc([N+](=O)[O-])o1 | 18.5 µM (≈ 6.25 µg/mL) | 73.9 µM (≈ 25 µg/mL) | 37 µM | – | – | – | –
COc1cc(/C=N/NC(=O)c2ccc([N+](=O)[O-])o2)ccc1O | 41 µM (≈ 12.5 µg/mL) | 81.9 µM (≈ 25 µg/mL) | 20.5 µM | – | – | – | –
NNC(=O)c1ccncc1 [ISONIAZID] | 0.72 µM (≈ 0.0987 µg/mL) | 45.6 µM (≈ 6.25 µg/mL) | > 91.1 µM | – | > 456 µM | > 91.1 µM | –
